# Source: PubChem BioAssay (several laboratories)
# Only some compounds are listed: those with a hit (about 1.8% of all), similar ones and a draw of the others.
# ARNT TACC3 PPI – ARNT/TACC3 interaction disruption; inhibition, % at 9.99 µM; Q9Y6A5; 390,000 tested, 0.66% active; AID 623870; AlphaScreen His-ARNT PAS-B/GST-TACC3 binding, luminescence; TACC3 fragment carries E629A point mutation;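 active = mean inhibition of replicates at least 50% and at least half of replicates each reaching 50%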;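 note: 0% = complete ARNT plus TACC3 wells and 100% = ARNT alone without TACC3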
# GRK2 inh – inhibitors of human GRK2 displacing RNA aptamer; P25098; bead flow cytometry, FAM-aptamer displacement from GRK2; inhibition of aptamer binding, % at 10 µM; 330,000 tested, 0.59% active;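 active = inhibition of aptamer binding above 40%, roughly 3 SD of noise, on plates passing a quality check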;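 note: median bead fluorescence of bound FAM aptamer so fluorescent compounds give negative values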
# Target sequence (P25098 whole entry, looked up): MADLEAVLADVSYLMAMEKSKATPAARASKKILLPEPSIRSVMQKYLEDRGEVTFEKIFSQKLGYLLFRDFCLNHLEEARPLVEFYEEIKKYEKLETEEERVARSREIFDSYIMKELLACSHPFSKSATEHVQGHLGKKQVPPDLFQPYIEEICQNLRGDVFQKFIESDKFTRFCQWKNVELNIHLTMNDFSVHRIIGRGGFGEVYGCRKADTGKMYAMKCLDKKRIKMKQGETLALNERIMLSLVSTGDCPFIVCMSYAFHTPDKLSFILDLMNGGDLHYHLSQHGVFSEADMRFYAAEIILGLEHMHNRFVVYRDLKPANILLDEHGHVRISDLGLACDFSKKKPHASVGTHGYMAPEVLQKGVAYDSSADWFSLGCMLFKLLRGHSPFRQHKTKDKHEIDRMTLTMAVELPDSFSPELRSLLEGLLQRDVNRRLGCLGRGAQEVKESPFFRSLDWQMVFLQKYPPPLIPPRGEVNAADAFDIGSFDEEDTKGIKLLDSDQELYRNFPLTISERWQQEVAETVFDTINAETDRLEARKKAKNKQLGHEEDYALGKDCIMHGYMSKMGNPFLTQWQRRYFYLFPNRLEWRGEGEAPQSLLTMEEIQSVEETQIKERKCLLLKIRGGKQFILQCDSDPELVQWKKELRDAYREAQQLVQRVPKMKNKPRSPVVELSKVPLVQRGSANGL
# CAL PDZ FP-1 – blocks peptide binding to human CAL PDZ domain; Q9HD26; purified CAL PDZ, TMR-peptide fluorescence polarization, 1 h; inhibition, % at 20 µM; 330,000 tested, 0.02% active;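 active = highest replicate inhibition of at least 40%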;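 note: plate controls were DMSO neutral control wells for no effect and unlabeled competitor peptide control wells for full effect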
#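 Control set: unlabelled peptide and DMSO controls / Material: purified CerCALP PDZ construct / Timing: 1 h incubation at room temperature before polarization reading / Doses: 20 µM, one dose / Detection: fluorescence polarization (mP)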
# Tn7 DDE FP – DD(E)-Tn7 binding inhibition, primary FP screen. P02675. FP displacement of FITC-Tn7 peptide from fibrin DD(E); 0% = median of compound wells per plate. inhibition, % at 8.3 µM. 370,000 tested, 0.13% active. AID 720508;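 active = inhibition above the mean of compounds falling within the control limits plus 3 SD of them, cut at about 14% in these data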;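 note: 0% = plate median of compound wells and 100% = 10 µM Aha-Tn7 peptide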
#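 Assay system: human fibrin DD(E). Input: DD(E) 2 µM final. Medium: Tris buffer with calcium and detergent, pH 7.8. Compound dosing: single point at 8.3 µM. Timing: 10 min plus 3 h, room temperature. Technique: fluorescence polarization of the labelled Tn7 tracer. Read-out: percent inhibition. Replicates: singlicate testing.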
# CAL PDZ FP-2 – blocks peptide binding to the human CAL PDZ domain | AID 602252 | purified CAL PDZ, TMR-peptide fluorescence polarization, 1 h | 300,000 tested, 0.92% active | inhibition, % at 24.9 µM | Q9HD26;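 active = mean inhibition of at least 30% with at least half of replicates also reaching 30%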;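 note: 0% = DMSO neutral control and 100% = excess unlabeled competitor peptide PRC23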
# DDE Tn6 FP inh – disrupts Tn6 cyclic peptide binding to fibrin D-Dimer-E complex; P02675; Fibrin DD(E) TRITC-Tn6 fluorescence polarization displacement; inhibition, % at 8.3 µM; 370,000 tested, 0.21% active; AID 720509;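 active = inhibition above a per-campaign cutoff: mean of compounds within control limits plus 3 SD, cut at about 15% in these data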;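 note: 0% = median of all compound wells on the plate and 100% = blocking peptide control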
# Numbers without * were called inactive; . = no result given; + = active, no number.
SMILES,ARNT TACC3 PPI,GRK2 inh,CAL PDZ FP-1,Tn7 DDE FP,CAL PDZ FP-2,DDE Tn6 FP inh
COc1cc(CNCc2cccnc2)ccc1OCC(=O)NC(C)(C)C,-3.6,0.0,-2.6,5.7,0.0,5.1
O=C(C[C@H]1CC[C@@H](NC(=O)c2ccccn2)[C@H](CO)O1)NCc1cc(F)cc(F)c1,-2.3,.,.,.,.,.
Cc1cccc(NC(=O)C2CCN(S(C)(=O)=O)CC2)c1C,-0.4,0.0,-4.4,-6.8,55.3*,-5.6
C/C(=N\NC(=O)Cc1cccs1)c1ccco1,.,.,.,-3.0,.,6.3
CN1C(=O)c2ccccc2C(C(=O)O)C1c1cn(C)c2ccccc12 (stereo not given),-4.7,3.0,.,-5.5,41.5*,-1.4
CCCCC(=O)NC(c1ccccc1Cl)c1ccc2cccnc2c1O (stereo not given),5.9,2.0,-0.2,-10.0,58.3*,5.2
C[C@@H]1CN([C@H](C)CO)C(=O)c2cc(C#CC3(O)CCCC3)cnc2O[C@@H]1CN(C)C(=O)CC1CC1,-4.4,.,.,.,.,.
O=[N+]([O-])c1ccc(O)c(/C=N/NC2=NS(=O)(=O)c3ccccc32)c1,70.6*,2.0,-2.5,2.3,-1.9,-1.1
C[C@@H]1CN([C@@H](C)CO)C(=O)c2cc(NC(=O)Nc3ccc4c(c3)OCO4)ccc2O[C@@H]1CN(C)Cc1ccc(C(F)(F)F)cc1,2.4,.,.,.,.,.
C[C@@H]1CN([C@H](C)CO)C(=O)c2cc(NC(=O)CCN3CCOCC3)ccc2O[C@H]1CN(C)S(=O)(=O)c1ccc(Cl)cc1,1.0,.,.,.,.,.
CCN(CC(=O)NC1CCS(=O)(=O)C1)C(=O)c1ccc(OC)c([N+](=O)[O-])c1 (stereo not given),-5.2,0.0,-1.2,-2.7,5.7,-5.3
O=C(COc1ccc(S(=O)(=O)Nc2ccc(Cl)cc2)cc1)N1CCOCC1,-5.4,0.0,-0.9,5.3,99.9*,-3.1
Cn1c(=O)oc2cc(S(=O)(=O)N3CCC(C(=O)NCc4ccccc4Cl)CC3)ccc21,5.0,3.0,6.7,9.1,50.3*,5.7
O=C(CCN1CCCCC1)N[C@@H]1CC[C@@H](CCNC(=O)c2cc(Cl)cc(Cl)c2)O[C@@H]1CO,46.6*,.,.,.,.,.
O=C(O)COc1ccccc1/C=C1\SC(=S)N(NC(=O)c2ccccc2O)C1=O,51.0*,0.0,-1.1,3.7,-2.8,-3.4
Cc1oc(CC(C)C)c(CN)c1C(=O)O,-5.1,0.0,-2.3,-1.0,-1.0,2.8
COc1cc2c(C#N)c(N3CCCCC3)nc(N)c2c(N)n1,.,0.0,-1.7,-5.8,-0.9,0.4
C[C@@H]1CCCCO[C@@H](CN(C)S(=O)(=O)c2ccc(F)cc2)[C@H](C)CN([C@@H](C)CO)C(=O)c2cc(NC(=O)Cc3ccccc3)ccc2O1,-9.9,.,.,.,.,.
COc1cc(/C=N/n2c(-c3cc(C)[nH]n3)n[nH]c2=S)cc(OC)c1OC,5.3,4.0,-1.9,-4.2,33.7*,5.0
c1cnc2c(SCc3ccc(-c4nnco4)cc3)cccc2c1,59.5*,0.0,-0.8,-1.4,.,-3.3
Fc1ccc(C(CCNCc2cccs2)c2ccco2)cc1 (stereo not given),-6.0,0.0,0.2,6.9,55.6*,1.7
OC(CNC1CCCC1)COc1ccccc1Br (stereo not given),0.8,0.0,0.8,-0.1,.,-6.8
CC1=NN(c2ccc([N+](=O)[O-])cc2)C(=O)C1,45.4*,.,-1.3,.,.,.
O=C1NCCCCC1NS(=O)(=O)c1ccc(F)c(F)c1 (stereo not given),4.9,0.0,-0.7,-4.2,110.1*,-4.0
CCOc1cc(N2CCOCC2)c(OCC)cc1NC(=O)c1ccc(S(=O)(=O)N(C)C)cc1,-1.4,5.0,-2.5,0.6,2.1,-4.3
SMILES,ARNT TACC3 PPI,GRK2 inh,CAL PDZ FP-1,Tn7 DDE FP,CAL PDZ FP-2,DDE Tn6 FP inh
CC(=O)NN1C(=O)/C(=C\c2ccc(O)cc2)SC1=S,-7.2,79.0*,-2.8,-11.5,-1.8,-12.6
C=CCn1c(SCC(=O)O)nc2sc(CC)cc2c1=O,-15.0,0.0,0.6,-1.0,.,-4.2
Cc1ccc(-c2c(NC(=O)c3ccccc3)nc3ncccn23)cc1,.,.,.,-5.9,.,-2.6
Cc1ccc(C(=O)NN2C(=O)/C(=C/c3cn(C)c4ccccc34)SC2=S)cc1,-4.0,7.0,0.7,-4.5,-2.6,-1.7
Cc1cccc(N(Cc2cc(=O)[nH]c3ccccc23)C(=O)C(C)C)c1,-1.7,3.0,.,-1.1,35.0*,-4.8
COC(=O)c1c(NC(=O)COC(=O)CNC(=O)c2ccco2)sc(C)c1C,4.5,4.0,-1.5,3.8,58.5*,2.6
O=C1CN(C(=O)COc2ccccc2F)c2ccccc2N1,24.5,9.0,-0.6,3.7,-2.4,8.1
CCN1CCN(S(=O)(=O)c2ccc(Cl)c(C(=O)Oc3ccc(CC(=O)OC)cc3)c2)CC1,0.1,.,-0.8,0.3,80.3*,-1.4
CCC(C)NC(=O)C1CCC(=O)N(c2ccc3c(c2)OCO3)C1c1ccc(OC)cc1 (stereo not given),-4.4,4.0,0.4,-3.7,.,-6.1
Cn1c(-c2ccc(F)cc2)cc2onc(-c3c(F)cccc3Cl)c2c1=O,.,52.0*,.,6.6,.,-5.6
CC1=NN2C(=N)/C(=C\c3ccc(SCc4ccccc4)o3)C(=O)N=C2S1,5.9,0.0,-0.9,-4.6,55.1*,-7.3
CCOc1cc(NC(=O)c2cnccn2)c(OCC)cc1NC(=O)c1cccc(F)c1,.,68.0*,.,.,.,.
CC(C)C#Cc1ccc([C@H]2[C@H]3CN(C(=O)Nc4ccccc4)CCCCN3[C@H]2CO)cc1,2.1,.,.,.,.,.
CCOc1cccc(CNCCO)c1OCc1ccc(Cl)cc1Cl,-27.9,0.0,0.5,-4.1,-2.9,-4.0
CNC(=O)CC1C(=O)N(c2ccc(Cl)cc2)C(=S)N1NC(=O)c1cccc(F)c1 (stereo not given),-5.9,2.0,-0.6,-5.8,-2.0,-0.6
C[C@@H]1CCCCO[C@@H](CN(C)Cc2ccncc2)[C@H](C)CN([C@@H](C)CO)C(=O)c2cc(NC(=O)c3ccncc3)ccc2O1,-10.1,.,.,.,.,.
COc1cc(NCCCCCCN)c2ncccc2c1OC,51.5*,.,1.2,-5.0,0.1,10.2
COc1cccc(S(=O)(=O)N[C@H]2CC[C@H](CC(=O)NCc3ccc(F)cc3)O[C@H]2CO)c1,-5.5,.,.,.,.,.
Cn1c(NCc2cccnc2)nc2c1c(=O)n(Cc1ccccc1F)c(=O)n2C,-0.6,0.0,5.9,4.0,+,5.7
Cc1cccc(C(=O)NCC(=O)NC(C)CCc2ccccc2)c1 (stereo not given),-0.7,0.0,-0.3,6.1,31.7*,3.3
CC(COc1ccccc1)OC(=O)Nc1ccccc1 (stereo not given),-11.3,.,31.3,-7.2,60.9*,3.9
O=C(CN(Cc1ccccc1)S(=O)(=O)c1ccc(F)cc1)NCCC1=CCCCC1,-6.8,0.0,24.5,-4.5,73.2*,-12.7
